From ChEMBL document CHEMBL4229344 (Eur J Med Chem, 2018) come the findings set out here.

The source made the active and inactive calls. The calls are words filed in the database; no cut-off is given here.

In series [1] the target is Serine/threonine-protein kinase mTOR (Homo sapiens) (UniProt P42345). Kind of series: Binding affinity to wild-type human partial length MTOR (L1382 to W2549 residues) expressed in mammalian expression system assessed as residual binding level at 1 uM by Kinomescan method relative to control.
The target in series [2] is Ankyrin repeat and protein kinase domain-containing protein 1 (Homo sapiens) (UniProt Q8NFD2). The series can be described thus: Binding affinity to wild-type human partial length ANKK1 (M1 to A305 residues) expressed in mammalian expression system assessed as residual binding level at 1 uM by Kinomescan method relative to control. In short, it runs like this: (§1)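 Single-concentration KINOMEscan (DiscoverX) binding screen at 1 μM against a panel of 468 purified kinases and mutants. The read-out is binding relative to control.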

In series [3] the target is 3-phosphoinositide-dependent protein kinase 1 (Homo sapiens) (UniProt O15530). The series can be described thus: Binding affinity to wild-type human full length PDPK1 (M1 to Q556 residues) expressed in bacterial expression system assessed as residual binding level at 1 uM by Kinomescan method relative to control. The essentials: as §1
The target of series [4] is NT-3 growth factor receptor (Homo sapiens) (UniProt Q16288). The series can be described thus: Binding affinity to wild-type human partial length TRKC (Q531 to G825 residues) expressed in mammalian expression system assessed as residual binding level at 1 uM by Kinomescan method relative to control. In short, it runs like this: (§2)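 KINOMEscan competition binding against a panel of 468 purified kinases/mutants, compound tested at 1 μM; readout is relative binding activity versus control.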

In the next series the test system is EOL1. The series can be described thus: Antitumor activity against human EOL-1 cells xenografted in nu/nu mouse assessed as tumor growth inhibition at 100 mg/kg/day, ip. Particulars: read-out: TGI. Type of series: functional. The essentials: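 Female nu/nu mice (6 weeks) given subcutaneous right-flank injection of 5 million EOL-1 cells in PBS/Matrigel 1:1. At 200–400 mm3 tumors, randomized to groups of 6 and dosed daily i.p. for 14 days at 25, 50 or 100 mg/kg/d in 0.5% methylcellulose/0.4% Tween80. Tumor volume = W²×L/2, measured daily.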
On the technique in general: A xenograft is tissue or cells of one species grown in another, often human tumour cells in immunodeficient mice.

Series [5] has as its target Proto-oncogene tyrosine-protein kinase receptor Ret (Homo sapiens) (UniProt P07949). The series can be described thus: Binding affinity to wild-type human partial length RET (E713 to D1014 residues) expressed in bacterial expression system assessed as residual binding level at 1 uM by Kinomescan method relative to control.
Series [6] has as its system Mast/stem cell growth factor receptor Kit (Homo sapiens), P10721 [D816H]. The series can be described thus: Binding affinity to human partial length KIT D816H mutant (I571 to D952 residues) expressed in mammalian expression system assessed as residual binding level at 1 uM by Kinomescan method relative to control. In short, it runs like this:
(§3)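 Kinome-wide single-concentration binding screen (KINOMEscan) at 1 μM against a panel of 468 purified kinases and mutants. Read-out is relative binding of each kinase compared with control. Selectivity across the panel was summarised as an S(10) score.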

A short description of series [7]: Half life in Sprague-Dawley rat at 1 mg/kg, iv. It is filed as ADME, organism-based. Conditions: in vivo.
Series [8] deals with Mast/stem cell growth factor receptor Kit (Homo sapiens), P10721 [V559D]. The series can be described thus: Binding affinity to human partial length KIT V559D mutant (Y545 to D952 residues) expressed in bacterial expression system assessed as residual binding level at 1 uM by Kinomescan method relative to control. In short, it runs like this:
as §3

The target in series [9] is Phosphatidylinositol 5-phosphate 4-kinase type-2 beta (Homo sapiens) (UniProt P78356). The series can be described thus: Binding affinity to wild-type human full length PIP5K2B (M1 to T416 residues) expressed in bacterial expression system assessed as residual binding level at 1 uM by Kinomescan method relative to control. The essentials:
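KINOMEscan competition binding against 468 purified kinases/mutants, test compound at 1 µM; residual binding relative to control.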

A further series deals with NCI-H1703. Kind of series: Induction of apoptosis in human NCI-H1703 cells assessed as cleaved caspase3 expression level after 72 hrs in presence of PDGF-AA by Western blot analysis. Type of series: functional, cell-based. In short, it runs like this: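 Cells exposed to compound or DMSO for the stated periods, then lysed and immunoblotted for PARP and caspase-3 cleavage, with β-actin as loading control. NCI-H1703 stimulation used PDGF AA at 100 ng/mL.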
(A western blot detects proteins with antibodies after separation by electrophoresis.)

Series [10] deals with CDK4/Cyclin D3 (Homo sapiens) (UniProt P11802+P30281). Kind of series: Binding affinity to wild-type human full length CDK4/cyclinD3 (M1 to E303 residues) expressed in mammalian expression system assessed as residual binding level at 1 uM by Kinomescan method relative to control. In short, it runs like this: (§4)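 Single-concentration (1 μM) competition-binding screen run by KINOMEscan against a panel of 468 purified kinases and mutants. The read-out is the relative binding activity of the test compound to each kinase.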

Series [11] deals with Tyrosine-protein kinase Lck (Homo sapiens) (UniProt P06239). The series can be described thus: Binding affinity to wild-type human partial length LCK (R207 to P509 residues) expressed in bacterial expression system assessed as residual binding level at 1 uM by Kinomescan method relative to control.
Series [12] concerns the target Casein kinase II subunit alpha' (Homo sapiens) (UniProt P19784). Kind of series: Binding affinity to wild-type human full length CSNK2A2 (M1 to R350 residues) expressed in mammalian expression system assessed as residual binding level at 1 uM by Kinomescan method relative to control. The essentials: as §4
The target of series [13] is Serine/threonine-protein kinase Nek6 (Homo sapiens) (UniProt Q9HC98). Kind of series: Binding affinity to wild-type human full length NEK6 (M8 to T313 residues) expressed in bacterial expression system assessed as residual binding level at 1 uM by Kinomescan method relative to control. In short, it runs like this:
as §1

Series [14] is described as follows: AUC (0 to infinity) in Sprague-Dawley rat at 10 mg/kg, po. It is filed as ADME, organism-based. Set-up: dose 10 mg/kg, route oral, time infinity. Conditions: in vivo. The essentials:
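Male Sprague-Dawley rats (6–8 weeks) fasted overnight, dosed IV or orally; compound dissolved in 5% DMSO/40% PEG400/55% saline (dosing solution 1 mg/mL). Blood (~0.2 mL) from jugular vein into heparin; IV sampling 1 min–8 h, oral 5 min–24 h. Plasma separated by centrifugation at 2–8 °C, stored at −80 °C until analysis.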

Series [15] relates to Platelet-derived growth factor receptor alpha (Homo sapiens), P16234 [T674I]. Kind of series: Inhibition of TEL-fused PDGFRalpha T674I mutant (unknown origin) expressed in mouse BA/F3 cells assessed as growth inhibition after 72 hrs by CellTiter-Glo or CCK-8 assay. It is filed as cell-based.
Series [16] in a line: Tmax in Sprague-Dawley rat at 1 mg/kg, iv. It is filed as ADME, organism-based. Particulars: in vivo. The essentials: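 Male Sprague-Dawley rats, 6–8 weeks old and fasted overnight, dosed IV at 1 mg/kg or PO at 10 mg/kg. Formulation was 5% DMSO/40% PEG400/55% saline (1 mg/mL). Jugular blood collected on heparin from 1 min to 8 h (IV) or 5 min to 24 h (PO). Plasma separated by centrifugation at 2–8 °C and stored at −80 °C.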

Series [17] concerns the target Calcium/calmodulin-dependent protein kinase type 1 (Homo sapiens) (UniProt Q14012). Kind of series: Binding affinity to wild-type human full length CAMK1 (M1 to L370 residues) expressed in bacterial expression system assessed as residual binding level at 1 uM by Kinomescan method relative to control. The essentials: as §4
The target of series [18] is Protein kinase C theta type (Homo sapiens) (UniProt Q04759). Kind of series: Binding affinity to wild-type human partial length PRKCQ (L350 to S706 residues) expressed in bacterial expression system assessed as residual binding level at 1 uM by Kinomescan method relative to control. The essentials: as §2

One may read the half-life as how long it takes for the measured level to halve. High values mean slow loss, low ones fast loss. As a reminder, the AUC(0-inf) is the area under the concentration-time curve extrapolated to infinity. Usually GI50 stands for the concentration that inhibits growth by half. For orientation: Tmax means the time at which the peak concentration occurs. Take `Cc1ccc(NC(=O)c2ccc(CN(CCN(C)C)C(=O)c3cccnc3)cc2)cc1Nc1nccc(-c2cccnc2)n1`: the Activity in series [1] was found to be 100%; in [2] it was 100%; in series [3] it was 100%; in series [4], 89%; in series [5], 80%; in series [6] it was 100%. For the same compound, the Activity was found to be 0.8% in series [8]; 83% in [9]; 100% in series [10]; 100% in series [11]; 88% in [12]; 90% in [13]. The Activity in [17] was determined as 81%; in series [18], 83%. In addition, the inhibition in vivo at 100 mg/kg/day in the series with EOL1 was determined as 100%. The compound also had a half-life in series [7] of 2.05 h. Moreover, the result in the series on NCI-H1703 was Active. In series [14], this compound came in with an AUC(0-inf) of 115 ng·h/mL. For the same compound, in [15], the GI50 was above 10 µM. Moreover, the Tmax in series [16] came out at 1.02 min.
